Laboratory results: ChEMBL document CHEMBL2311479, “Remarkable stabilization of antiparallel DNA triplexes by strong stacking effects of consecutively modified nucleobases containing thiocarbonyl groups” (Bioorg Med Chem Lett, 2013)
pKd: −log10 of the molar value. The source made the active and inactive calls. No cut-off for these calls is given here.

What was measured:
[1] = Binding affinity to HP duplex DNA 2 (unknown origin) containing HIV2 nef gene sequence incubated for 12 hrs at 37 degC in presence of 50 mM pH 7.2 HEPES buffer containing 10 mM MgCl2, 100 mM KCl and 10% sucrose
[2] = Binding affinity to HP duplex DNA 2 (unknown origin) containing HIV2 nef gene sequence incubated for 12 hrs at 37 degC in presence of 50 mM pH 7.2 HEPES buffer containing 10 mM MgCl2, 100 mM NaCl and 10% sucrose
Procedure, shortened: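 Oligonucleotide binding to a 5'-FAM-labeled hairpin duplex bearing the HIV2 nef sequence. Incubation was 12 h at 37 °C in 50 mM HEPES (pH 7.2) with 10 mM MgCl2, 100 mM NaCl and 10% sucrose. Kd reported in µM.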

[3] = (§1) Binding affinity to fluorescently-labeled mismatched HP duplex DNA 7 (unknown origin) containing HIV2 nef gene assessed as formation of stable triplexes at 100 uM incubated for 12 hrs at 37 degC in presence of 50 mM pH 7.2 HEPES buffer containing 10 mM MgCl2, 100 mM NaCl and 10% sucrose by gel mobility shift assay
Procedure, shortened: (§2)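 Triplex formation by gel shift. Oligonucleotide at 100 µM was mixed with fluorescently labeled hairpin duplex at 40 nM in 50 mM HEPES (pH 7.2), 10 mM MgCl2, 100 mM NaCl and 10% sucrose for 12 h at 37 °C. Complexes were resolved on a 15% nondenaturing polyacrylamide gel.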

[4] = as §1, with “DNA 6” for “DNA 7”; procedure, shortened: as §2
[5] = as §1, with “DNA 3” for “DNA 7”; procedure, shortened: as §2
[6] = as §1, with “DNA 5” for “DNA 7”; procedure, shortened: as §2
[7] = Binding affinity to fluorescently-labeled HP duplex DNA 2 (unknown origin) containing HIV2 nef gene assessed as formation of stable triplexes at 40 uM in presence of 40 uM RNA 1 (5'-CACCACCACCACC-3') by gel mobility shift assay
[8] = as §1, with “DNA 4” for “DNA 7”; procedure, shortened: as §2
[9] = as §1, with “DNA 8” for “DNA 7”; procedure, shortened: as §2
[10] = as §1, with “fluorescently-labeled” for “fluorescently-labeled mismatched”, “DNA 2” for “DNA 7”; procedure, shortened: as §2
[11] = Binding affinity to fluorescently-labeled HP duplex DNA 2 (unknown origin) containing HIV2 nef gene assessed as formation of stable triplexes at 40 uM by gel mobility shift assay
[12] = Binding affinity to HP duplex DNA 1 (unknown origin) containing c-Myc P2 promoter sequence incubated for 12 hrs at 37 degC in presence of 50 mM pH 7.2 HEPES buffer containing 10 mM MgCl2, 100 mM NaCl and 10% sucrose

| pKd [1] | pKd [2] | Activity [3] | Activity [4] | Activity [5] | Activity [6] | Activity [7] | Activity [8] | pKd [9] | Activity [10] | Activity [11] | pKd [12] | SMILES |
| --- | --- | --- | --- | --- | --- | --- | --- | --- | --- | --- | --- | --- |
| 6.70 | 6.40 | inactive | inactive | inactive | inactive | Active | inactive | < 4.00 | Active | Active | – | Cc1cn([C@H]2C[C@H](OP(=O)(O)OC[C@H]3O[C@@H](n4cnc5c(=O)[nH]c(N)nc54)[C@H](O)[C@@H]3O)[C@@H](COP(=O)(O)O[C@H]3C[C@H](n4cnc5c(=S)[nH]c(N)nc54)O[C@@H]3COP(=O)(O)O[C@H]3C[C@H](n4cnc5c(=S)[nH]c(N)nc54)O[C@@H]3COP(=O)(O)O[C@H]3C[C@H](n4cc(C)c(=S)[nH]c4=O)O[C@@H]3COP(=O)(O)O[C@H]3C[C@H](n4cnc5c(=S)[nH]c(N)nc54)O[C@@H]3COP(=O)(O)O[C@H]3C[C@H](n4cnc5c(=S)[nH]c(N)nc54)O[C@@H]3COP(=O)(O)O[C@H]3C[C@H](n4cc(C)c(=S)[nH]c4=O)O[C@@H]3COP(=O)(O)O[C@H]3C[C@H](n4cnc5c(=S)[nH]c(N)nc54)O[C@@H]3COP(=O)(O)O[C@H]3C[C@H](n4cnc5c(=S)[nH]c(N)nc54)O[C@@H]3COP(=O)(O)O[C@H]3C[C@H](n4cc(C)c(=S)[nH]c4=O)O[C@@H]3COP(=O)(O)O[C@H]3C[C@H](n4cnc5c(=S)[nH]c(N)nc54)O[C@@H]3COP(=O)(O)O[C@H]3C[C@H](n4cnc5c(=S)[nH]c(N)nc54)O[C@@H]3CO)O2)c(=O)[nH]c1=O |
| – | – | – | – | – | – | – | – | – | – | – | 5.14 | Cc1cn([C@H]2C[C@H](OP(=O)(O)OC[C@H]3O[C@@H](n4cnc5c(=S)[nH]c(N)nc54)C[C@@H]3OP(=O)(O)OC[C@H]3O[C@@H](n4cnc5c(=S)[nH]c(N)nc54)C[C@@H]3OP(=O)(O)OC[C@H]3O[C@@H](n4cnc5c(=S)[nH]c(N)nc54)C[C@@H]3OP(=O)(O)OC[C@H]3O[C@@H](n4cc(C)c(=O)[nH]c4=O)C[C@@H]3OP(=O)(O)OC[C@H]3O[C@@H](n4cnc5c(=S)[nH]c(N)nc54)C[C@@H]3OP(=O)(O)OC[C@H]3O[C@@H](n4cnc5c(=S)[nH]c(N)nc54)C[C@@H]3OP(=O)(O)OC[C@H]3O[C@@H](n4cnc5c(=S)[nH]c(N)nc54)C[C@@H]3OP(=O)(O)OC[C@H]3O[C@@H](n4cc(C)c(=O)[nH]c4=O)C[C@@H]3OP(=O)(O)OC[C@H]3O[C@@H](n4cnc5c(=S)[nH]c(N)nc54)C[C@@H]3OP(=O)(O)OC[C@H]3O[C@@H](n4cnc5c(=O)[nH]c(N)nc54)[C@H](O)[C@@H]3O)[C@@H](CO)O2)c(=O)[nH]c1=O |
| – | – | – | – | – | – | – | – | – | – | – | 6.17 | Cc1cn([C@H]2C[C@H](OP(=O)(O)OC[C@H]3O[C@@H](n4cnc5c(=S)[nH]c(N)nc54)C[C@@H]3OP(=O)(O)OC[C@H]3O[C@@H](n4cnc5c(=S)[nH]c(N)nc54)C[C@@H]3OP(=O)(O)OC[C@H]3O[C@@H](n4cnc5c(=S)[nH]c(N)nc54)C[C@@H]3OP(=O)(O)OC[C@H]3O[C@@H](n4cc(C)c(=S)[nH]c4=O)C[C@@H]3OP(=O)(O)OC[C@H]3O[C@@H](n4cnc5c(=S)[nH]c(N)nc54)C[C@@H]3OP(=O)(O)OC[C@H]3O[C@@H](n4cnc5c(=S)[nH]c(N)nc54)C[C@@H]3OP(=O)(O)OC[C@H]3O[C@@H](n4cnc5c(=S)[nH]c(N)nc54)C[C@@H]3OP(=O)(O)OC[C@H]3O[C@@H](n4cc(C)c(=S)[nH]c4=O)C[C@@H]3OP(=O)(O)OC[C@H]3O[C@@H](n4cnc5c(=S)[nH]c(N)nc54)C[C@@H]3OP(=O)(O)OC[C@H]3O[C@@H](n4cnc5c(=O)[nH]c(N)nc54)[C@H](O)[C@@H]3O)[C@@H](CO)O2)c(=O)[nH]c1=S |
